In ChEMBL document CHEMBL2311390, “Synthesis and preliminary evaluation of pharmacological properties of some piperazine derivatives of xanthone” (Bioorg Med Chem, 2013) one finds Ki data, which are given here for 7 molecules.

In test [1] the target is T1, Adrenergic receptor alpha-2 (Rattus norvegicus, UniProt P22086+P19328+P22909).
T1 sequence (P22086 whole entry): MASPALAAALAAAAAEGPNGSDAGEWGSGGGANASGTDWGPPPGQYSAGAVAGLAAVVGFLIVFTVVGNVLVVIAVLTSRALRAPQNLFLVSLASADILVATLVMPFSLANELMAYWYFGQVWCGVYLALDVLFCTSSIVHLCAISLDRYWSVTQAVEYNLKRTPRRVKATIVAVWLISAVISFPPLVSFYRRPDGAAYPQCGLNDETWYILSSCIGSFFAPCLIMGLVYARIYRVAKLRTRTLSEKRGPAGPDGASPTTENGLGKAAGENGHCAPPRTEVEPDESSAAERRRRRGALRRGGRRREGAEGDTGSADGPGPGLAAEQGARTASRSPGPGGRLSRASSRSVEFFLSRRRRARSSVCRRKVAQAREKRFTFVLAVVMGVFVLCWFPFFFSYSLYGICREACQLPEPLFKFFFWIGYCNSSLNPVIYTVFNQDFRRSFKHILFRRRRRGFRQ
T1 sequence (P19328 whole entry): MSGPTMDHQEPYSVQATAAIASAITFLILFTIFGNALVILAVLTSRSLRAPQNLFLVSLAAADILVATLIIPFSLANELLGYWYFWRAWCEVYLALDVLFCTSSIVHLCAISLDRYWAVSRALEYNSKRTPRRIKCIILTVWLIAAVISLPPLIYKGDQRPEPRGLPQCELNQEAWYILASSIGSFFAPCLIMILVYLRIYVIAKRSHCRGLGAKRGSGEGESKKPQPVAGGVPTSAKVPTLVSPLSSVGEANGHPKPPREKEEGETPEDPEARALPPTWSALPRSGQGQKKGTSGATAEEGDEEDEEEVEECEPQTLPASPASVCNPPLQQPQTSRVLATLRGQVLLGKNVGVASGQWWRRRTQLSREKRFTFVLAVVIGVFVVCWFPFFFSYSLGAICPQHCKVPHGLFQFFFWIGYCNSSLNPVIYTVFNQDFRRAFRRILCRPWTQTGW
T1 sequence (P22909 whole entry): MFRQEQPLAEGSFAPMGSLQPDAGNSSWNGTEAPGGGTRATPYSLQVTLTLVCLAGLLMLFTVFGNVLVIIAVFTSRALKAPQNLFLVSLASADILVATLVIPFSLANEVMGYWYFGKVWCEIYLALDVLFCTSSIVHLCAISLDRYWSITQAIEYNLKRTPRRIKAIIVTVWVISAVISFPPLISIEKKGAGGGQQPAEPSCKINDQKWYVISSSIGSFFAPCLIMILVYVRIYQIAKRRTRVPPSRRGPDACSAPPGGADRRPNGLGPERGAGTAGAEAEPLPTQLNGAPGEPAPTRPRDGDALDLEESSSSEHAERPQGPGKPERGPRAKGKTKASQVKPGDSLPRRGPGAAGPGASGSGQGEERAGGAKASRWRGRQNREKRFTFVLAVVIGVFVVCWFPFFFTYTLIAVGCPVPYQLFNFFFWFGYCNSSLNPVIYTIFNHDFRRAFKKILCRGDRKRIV
The test is described as follows: Displacement of [3H]clonidine from alpha2-adrenergic receptor in rat cerebral cortex by liquid scintillation counting. Type of test: tissue-based. In outline: (§1)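 Rat cerebral cortex was homogenised in ice-cold 50 mM Tris-HCl pH 7.6 and spun at 20,000 g for 20 min at 0–4 °C, then washed once. Radioligands: [3H]prazosin 0.2 nM for α1, [3H]clonidine 2 nM for α2, [3H]CGP-12177 0.2 nM for β1. Test compounds were run at 7–8 concentrations from 10^-11 to 10^-4 M. Nonspecific binding was defined with phentolamine (α1), clonidine (α2) or propranolol (β1). Counting was by liquid scintillation, in duplicate. Ki was derived by Cheng–Prusoff from 2–3 experiments.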

The target of test [2] is T2, Adrenergic receptor alpha-1 (Rattus norvegicus, UniProt P15823+P23944+P43140).
T2 sequence (P15823 whole entry): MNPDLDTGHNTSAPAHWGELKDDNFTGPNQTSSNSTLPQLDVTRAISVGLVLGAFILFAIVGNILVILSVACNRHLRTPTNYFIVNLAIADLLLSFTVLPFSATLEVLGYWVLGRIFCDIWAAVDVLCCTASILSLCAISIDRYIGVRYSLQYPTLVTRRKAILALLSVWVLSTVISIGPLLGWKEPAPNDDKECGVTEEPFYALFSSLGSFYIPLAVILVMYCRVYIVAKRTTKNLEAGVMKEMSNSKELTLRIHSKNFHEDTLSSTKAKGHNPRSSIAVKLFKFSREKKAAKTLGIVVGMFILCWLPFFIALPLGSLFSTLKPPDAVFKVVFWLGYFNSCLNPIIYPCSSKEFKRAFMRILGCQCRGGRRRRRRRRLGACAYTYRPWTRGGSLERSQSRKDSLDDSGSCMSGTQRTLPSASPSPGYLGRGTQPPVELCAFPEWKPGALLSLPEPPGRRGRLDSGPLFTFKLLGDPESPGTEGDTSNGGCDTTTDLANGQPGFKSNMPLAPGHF
T2 sequence (P23944 whole entry): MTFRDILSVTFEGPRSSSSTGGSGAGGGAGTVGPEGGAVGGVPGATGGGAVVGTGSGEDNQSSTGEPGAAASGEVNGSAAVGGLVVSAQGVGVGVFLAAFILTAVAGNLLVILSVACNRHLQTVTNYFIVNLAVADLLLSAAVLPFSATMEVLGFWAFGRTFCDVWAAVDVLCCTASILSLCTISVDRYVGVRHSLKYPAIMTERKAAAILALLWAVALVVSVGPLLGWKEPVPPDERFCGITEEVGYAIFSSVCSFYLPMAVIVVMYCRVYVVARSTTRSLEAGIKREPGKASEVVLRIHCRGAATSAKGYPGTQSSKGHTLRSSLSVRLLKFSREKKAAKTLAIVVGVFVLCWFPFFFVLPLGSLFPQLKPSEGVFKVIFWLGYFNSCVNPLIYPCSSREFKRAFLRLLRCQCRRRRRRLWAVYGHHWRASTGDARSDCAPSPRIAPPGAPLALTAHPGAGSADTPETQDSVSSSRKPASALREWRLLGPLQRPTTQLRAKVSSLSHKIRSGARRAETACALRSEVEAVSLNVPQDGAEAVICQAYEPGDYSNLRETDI
T2 sequence (P43140 whole entry): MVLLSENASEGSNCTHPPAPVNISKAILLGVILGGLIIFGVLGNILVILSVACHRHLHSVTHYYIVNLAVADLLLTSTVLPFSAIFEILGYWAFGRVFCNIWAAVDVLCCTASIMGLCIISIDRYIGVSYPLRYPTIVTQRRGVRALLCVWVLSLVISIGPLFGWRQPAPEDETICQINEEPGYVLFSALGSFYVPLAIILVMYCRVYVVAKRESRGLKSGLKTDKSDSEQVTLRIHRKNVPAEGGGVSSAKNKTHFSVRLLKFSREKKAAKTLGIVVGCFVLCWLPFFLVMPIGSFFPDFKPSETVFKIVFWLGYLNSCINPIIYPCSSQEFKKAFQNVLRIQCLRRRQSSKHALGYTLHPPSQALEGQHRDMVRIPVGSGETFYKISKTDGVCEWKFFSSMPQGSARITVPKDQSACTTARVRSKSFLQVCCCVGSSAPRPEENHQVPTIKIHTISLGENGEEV
The test is described as follows: Displacement of [3H]-prazosin from alpha1-adrenergic receptor in rat cerebral cortex by liquid scintillation counting. Type of test: tissue-based. In outline: as §1
(In general: In a radioligand displacement assay an active substance lowers the binding of a labelled ligand.)

The term Ki denotes a dissociation constant, usually derived from enzyme kinetics or from competition with a known ligand. Read a high Ki as lower affinity. `Cl.Cl.Cl.O=c1c2ccc(Cl)cc2oc2c(OCC(O)CN3CCN(Cc4ccccc4)CC3)cccc12` (racemic): the Ki in test [1] was determined as 7700 nM; in test [2], 614 nM.
For the molecule `COc1ccccc1N1CCN(CC(O)COc2cccc3c(=O)c4ccccc4oc23)CC1.Cl` (racemic), the Ki worked out at 4260 nM in test [1] and 18 nM in test [2].
With `Cl.Cl.Cl.O=c1c2ccc(Cl)cc2oc2c(OCC(O)CN3CCN(CCOc4ccccc4)CC3)cccc12` (racemic), the Ki came out at 450 nM in test [1] and 506 nM in test [2].
For the molecule `Cl.Cl.Cl.O=c1c2ccc(Cl)cc2oc2c(OCC(O)CN3CCN(C/C=C/c4ccccc4)CC3)cccc12` (racemic), the Ki in test [1] is 3400 nM; in test [2], 1100 nM.
Consider `COc1ccccc1N1CCN(CC(COc2cccc3c(=O)c4ccccc4oc23)OC(C)=O)CC1.Cl` (racemic), for which the Ki stood at 2100 nM in test [1] and 50 nM in test [2].
For `Cl.Cl.O=c1c2ccccc2oc2c(OCC(O)CN3CCN(C/C=C/c4ccccc4)CC3)cccc12` (racemic) the same measures were 634 nM and 677 nM.
For `COc1ccccc1N1CCN(CCCOc2cccc3c(=O)c4ccccc4oc23)CC1.Cl` the same measures were 695 nM and 4 nM.
